Laboratory results reported in ChEMBL document CHEMBL1143434, “A diaminocyclohexyl analog of SNS-032 with improved permeability and bioavailability properties” (Bioorg Med Chem Lett, 2008).

Tests used:
[1] = target: Cyclin-dependent kinase 9 (Homo sapiens, UniProt P50750); assay: Inhibition of CDK9 in human HCT116 cells assessed as phosphor-ser2 level of RNA polymerase 2 after 16 hrs by high content cellular assay; format: cell-based, HCT-116
[2] = target: Cyclin-dependent kinase 2 (Homo sapiens, UniProt P24941); assay: Inhibition of CDK2/cyclin A by IMAP florescence polarization assay
[3] = Cmax in CD1 mouse at 45 mg/kg, po; format: ADME, organism-based; set-up: dose 45 mg/kg, route oral; conditions: in vivo
Procedure, shortened: (§1)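 Female CD-1 mice, 6–8 weeks old, 3 mice per timepoint. Single oral gavage dose of 10, 30 or 45 mg/kg at 10 mL/kg in 2.1 mM tartaric acid, pH 4.0. Terminal cardiac-puncture blood taken at 0.25–8 h into K2-EDTA and spun to plasma. Plasma read by LC–MS/MS (LLOD 1 ng/mL). Concentrations were averaged per timepoint before PK estimation.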

[4] = Volume of distribution at steady state in CD1 mouse at 5 mg/kg, iv; format: ADME, organism-based; set-up: dose 5 mg/kg, route intravenous; conditions: in vivo, read-out: Vdss
Procedure, shortened: (§2)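 Single IV tail-vein dose of 5 mg/kg at 5 mL/kg in 2.1 mM tartaric acid, pH 4.0, to female CD-1 mice aged 6–8 weeks, 3 per timepoint. Blood taken by cardiac puncture after euthanasia at 0.083–8 h into K2-EDTA, and plasma analysed by LC–MS/MS (LLOD 1 ng/mL). PK parameters were estimated from mean concentrations per timepoint.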

[5] = Half life in CD1 mouse at 5 mg/kg, iv; format: ADME, organism-based; set-up: dose 5 mg/kg, route intravenous; conditions: in vivo; procedure, shortened: as §2
[6] = Bioavailability in CD1 mouse at 45 mg/kg, po; format: ADME, organism-based; conditions: in vivo; procedure, shortened: as §1
[7] = Clearance in CD1 mouse at 5 mg/kg, iv; format: ADME, organism-based; set-up: dose 5 mg/kg, route intravenous; conditions: in vivo; procedure, shortened: as §2
[8] = Half life in CD1 mouse at 30 mg/kg, po; format: ADME, organism-based; set-up: dose 30 mg/kg, route oral; conditions: in vivo; procedure, shortened: as §1
[9] = AUC in CD1 mouse at 10 mg/kg, po; format: ADME, organism-based; set-up: dose 10 mg/kg, route oral; conditions: plasma; procedure, shortened: as §1
[10] = Metabolic stability in human liver microsomes at 1 uM after 60 mins; format: ADME, Microsome; conditions: read-out: Stability
Procedure, shortened: (§3)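 Liver microsomes at 0.5 mg/mL protein in 100 mM sodium phosphate, pH 7.4, with 3.3 mM MgCl2, pre-equilibrated 10 min at 37 °C. Reaction started with 1 mM NADPH. Aliquots taken at 0, 30 and 60 min and quenched in acetonitrile with internal standard, then centrifuged and analysed by LC–MS/MS. Lidocaine and dextromethorphan served as positive controls.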

[11] = target: Cyclin-dependent kinase 1/cyclin B1 (Homo sapiens, UniProt P06493); assay: Inhibition of CDK1/cyclin B by IMAP florescence polarization assay; format: protein-complex assay
Procedure, shortened: (§4)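 IMAP fluorescence polarization kinase assay measuring phosphorylation of a fluorescein-labeled substrate. Run in IMAP tween reaction buffer with 1 mM DTT and sodium vanadate.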

[12] = Metabolic stability in human liver microsomes at 1 uM after 30 mins; format: ADME, Microsome; conditions: read-out: Stability; procedure, shortened: as §3
[13] = Cmax in CD1 mouse at 30 mg/kg, po; format: ADME, organism-based; set-up: dose 30 mg/kg, route oral; conditions: in vivo; procedure, shortened: as §1
[14] = Half life in CD1 mouse at 45 mg/kg, po; format: ADME, organism-based; set-up: dose 45 mg/kg, route oral; conditions: in vivo; procedure, shortened: as §1
[15] = target: Cyclin-dependent kinase 7/ cyclin H (Homo sapiens, UniProt P50613); assay: Inhibition of CDK7/cyclinH by Upstate enzymatic assay
[16] = Bioavailability in CD1 mouse at 30 mg/kg, po; format: ADME, organism-based; conditions: in vivo; procedure, shortened: as §1
[17] = Metabolic stability in mouse liver microsomes at 1 uM after 60 mins; format: ADME, Microsome; conditions: read-out: Stability; procedure, shortened: as §3
[18] = Cmax in CD1 mouse at 5 mg/kg, iv; format: ADME, organism-based; set-up: dose 5 mg/kg, route intravenous; conditions: in vivo; procedure, shortened: as §2
[19] = AUC in CD1 mouse at 30 mg/kg, po; format: ADME, organism-based; set-up: dose 30 mg/kg, route oral; conditions: plasma; procedure, shortened: as §1
[20] = Half life in CD1 mouse at 10 mg/kg, po; format: ADME, organism-based; set-up: dose 10 mg/kg, route oral; conditions: in vivo; procedure, shortened: as §1
[21] = Bioavailability in CD1 mouse at 10 mg/kg, po; format: ADME, organism-based; conditions: in vivo; procedure, shortened: as §1
[22] = AUC in CD1 mouse at 5 mg/kg, iv; format: ADME, organism-based; set-up: dose 5 mg/kg, route intravenous; conditions: plasma; procedure, shortened: as §2
[23] = AUC in CD1 mouse at 45 mg/kg, po; format: ADME, organism-based; set-up: dose 45 mg/kg, route oral; conditions: plasma; procedure, shortened: as §1
[24] = Metabolic stability in mouse liver microsomes at 1 uM after 30 mins; format: ADME, Microsome; conditions: read-out: Stability; procedure, shortened: as §3
[25] = Inhibition of CDK6/cyclin D by IMAP florescence polarization assay; procedure, shortened: as §4
CDK9/cyclin T1 = CDK9/cyclin T1 (Homo sapiens, UniProt P50750); assay: Inhibition of CDK9/cyclinT by IMAP florescence polarization assay; procedure, shortened: as §4
[26] = Cmax in CD1 mouse at 10 mg/kg, po; format: ADME, organism-based; set-up: dose 10 mg/kg, route oral; conditions: in vivo; procedure, shortened: as §1
[27] = Efflux ratio of permeability from basolateral to apical side to apical to basolateral side in MDCK2 cells at 2 uM after 3 hrs; format: ADME, cell-based, Canis lupus familiaris, MDCK-II; conditions: dog, MDCK
Procedure, shortened: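 MDCK II cells grown in DMEM with 10% FBS and antibiotics, seeded 50,000 cells/well on transwells and cultured 5 days; monolayers PBS-washed. Compound at 2 μM in DMEM added to apical or basolateral side; both compartments sampled after 3 h at 37 °C in humidified CO₂. Quantified by LC–MS/MS with verapamil internal standard; Papp calculated per direction.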

Chain of Cyclin-dependent kinase 9 (P50750 whole entry): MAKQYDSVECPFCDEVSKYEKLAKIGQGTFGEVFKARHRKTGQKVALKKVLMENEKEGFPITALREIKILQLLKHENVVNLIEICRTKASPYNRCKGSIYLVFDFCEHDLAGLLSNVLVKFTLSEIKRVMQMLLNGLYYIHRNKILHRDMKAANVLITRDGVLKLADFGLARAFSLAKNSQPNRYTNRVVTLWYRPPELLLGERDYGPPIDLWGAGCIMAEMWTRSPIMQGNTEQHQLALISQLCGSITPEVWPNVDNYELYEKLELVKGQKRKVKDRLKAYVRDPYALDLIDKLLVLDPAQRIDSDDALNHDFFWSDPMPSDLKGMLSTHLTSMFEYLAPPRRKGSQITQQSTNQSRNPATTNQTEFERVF
Chain of CDK9/cyclin T1 (O60563 whole entry): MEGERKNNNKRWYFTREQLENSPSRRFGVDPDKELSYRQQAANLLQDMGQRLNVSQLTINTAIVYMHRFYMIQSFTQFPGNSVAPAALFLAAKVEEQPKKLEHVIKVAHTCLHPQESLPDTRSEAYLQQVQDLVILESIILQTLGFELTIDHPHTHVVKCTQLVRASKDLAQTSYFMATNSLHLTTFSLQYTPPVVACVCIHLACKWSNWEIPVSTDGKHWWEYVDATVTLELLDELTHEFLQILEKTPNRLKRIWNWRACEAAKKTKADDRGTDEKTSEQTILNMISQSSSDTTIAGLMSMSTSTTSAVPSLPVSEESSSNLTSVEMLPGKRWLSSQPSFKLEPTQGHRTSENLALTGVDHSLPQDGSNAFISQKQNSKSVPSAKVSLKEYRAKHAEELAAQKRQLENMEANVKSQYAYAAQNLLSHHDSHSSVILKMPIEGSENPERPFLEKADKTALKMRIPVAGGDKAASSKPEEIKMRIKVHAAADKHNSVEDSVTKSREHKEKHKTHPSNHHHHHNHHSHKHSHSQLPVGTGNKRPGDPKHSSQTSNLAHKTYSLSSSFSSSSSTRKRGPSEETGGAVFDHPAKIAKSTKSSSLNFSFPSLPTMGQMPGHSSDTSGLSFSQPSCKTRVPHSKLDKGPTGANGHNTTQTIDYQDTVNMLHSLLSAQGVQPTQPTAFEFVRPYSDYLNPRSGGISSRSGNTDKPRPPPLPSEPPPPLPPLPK
Chain of CDK9/cyclin T1 (P50750 whole entry): as the sequence (P50750 whole entry) above
Chain of Cyclin-dependent kinase 1/cyclin B1 (P06493 whole entry): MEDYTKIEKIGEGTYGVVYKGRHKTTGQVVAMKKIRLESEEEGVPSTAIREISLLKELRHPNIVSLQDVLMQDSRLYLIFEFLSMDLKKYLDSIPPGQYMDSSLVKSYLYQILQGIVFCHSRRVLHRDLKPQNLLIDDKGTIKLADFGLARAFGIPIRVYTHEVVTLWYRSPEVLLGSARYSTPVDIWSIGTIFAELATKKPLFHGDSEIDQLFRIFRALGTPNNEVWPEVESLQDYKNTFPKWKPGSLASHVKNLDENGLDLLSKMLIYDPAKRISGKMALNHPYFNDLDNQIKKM
Chain of Cyclin-dependent kinase 1/cyclin B1 (P14635 whole entry, further chain): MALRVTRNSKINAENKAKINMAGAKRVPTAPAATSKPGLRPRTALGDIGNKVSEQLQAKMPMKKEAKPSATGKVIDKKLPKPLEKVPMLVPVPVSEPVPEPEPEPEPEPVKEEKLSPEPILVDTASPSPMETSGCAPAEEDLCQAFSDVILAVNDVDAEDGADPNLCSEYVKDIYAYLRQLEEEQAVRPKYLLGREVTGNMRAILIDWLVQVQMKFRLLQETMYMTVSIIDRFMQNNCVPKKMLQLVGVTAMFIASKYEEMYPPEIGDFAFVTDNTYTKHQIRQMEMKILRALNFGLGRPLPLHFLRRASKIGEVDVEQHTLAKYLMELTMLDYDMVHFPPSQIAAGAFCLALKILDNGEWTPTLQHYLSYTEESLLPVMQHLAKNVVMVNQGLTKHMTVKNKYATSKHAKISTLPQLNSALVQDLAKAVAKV
Chain of Cyclin-dependent kinase 7/ cyclin H (P51946 whole entry): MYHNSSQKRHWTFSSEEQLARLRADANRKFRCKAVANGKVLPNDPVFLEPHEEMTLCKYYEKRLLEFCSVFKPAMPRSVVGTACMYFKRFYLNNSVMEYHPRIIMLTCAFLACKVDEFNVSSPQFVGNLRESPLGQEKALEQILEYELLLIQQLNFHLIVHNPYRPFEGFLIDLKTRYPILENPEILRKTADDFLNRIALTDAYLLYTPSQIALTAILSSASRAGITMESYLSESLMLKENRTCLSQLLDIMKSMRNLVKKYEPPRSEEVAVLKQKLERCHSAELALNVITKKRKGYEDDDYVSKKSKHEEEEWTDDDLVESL
Chain of Cyclin-dependent kinase 7/ cyclin H (P50613 whole entry): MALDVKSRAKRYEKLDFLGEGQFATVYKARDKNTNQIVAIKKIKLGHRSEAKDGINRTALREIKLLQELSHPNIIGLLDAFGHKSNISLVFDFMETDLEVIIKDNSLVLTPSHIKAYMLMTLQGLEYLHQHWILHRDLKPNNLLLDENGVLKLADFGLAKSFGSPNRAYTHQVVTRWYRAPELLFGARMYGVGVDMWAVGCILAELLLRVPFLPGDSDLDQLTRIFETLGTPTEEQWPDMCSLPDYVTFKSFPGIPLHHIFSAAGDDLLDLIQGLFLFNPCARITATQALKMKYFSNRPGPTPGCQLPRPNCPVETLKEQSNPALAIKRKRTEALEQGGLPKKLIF

**Q.** With CC(C)(C)c1cnc(CSc2cnc(N[C@H]3CC[C@H](O)CC3)s2)o1 as the molecule, how does the IC50 [1] read?
**A.** 3500 nM

**Q.** And the IC50 [2]?
**A.** 7 nM

**Q.** Which results are given for CC(C)(C)c1cnc(CSc2cnc(NC3CCCC(O)C3)s2)o1 (stereo not given)?
**A.** IC50 [1]: > 10000 nM; IC50 [2]: 28 nM

**Q.** For CC(C)(C)c1cnc(CSc2cnc(NCC3CCCCC3)s2)o1, which IC50 [1] is on record?
**A.** > 10000 nM

**Q.** And the IC50 [2]?
**A.** 168 nM

**Q.** For CC(C)(C)c1cnc(CSc2cnc(N[C@H]3CC[C@H](N)CC3)s2)o1, which Cmax [3] is on record?
**A.** 4600 ng/mL

**Q.** What about the Vd [4] of the same molecule?
**A.** 6 L/kg

**Q.** What about the half-life [5] of the same molecule?
**A.** 1.9 h

**Q.** And the bioavailability [6]?
**A.** 100%

**Q.** And the clearance [7]?
**A.** 72 mL/min/kg

**Q.** What about the half-life [8] of the same molecule?
**A.** 1.2 h

**Q.** And the AUC [9]?
**A.** 1430 ng·h/mL

**Q.** And the remaining at 1 h, 1 µM [10]?
**A.** 53%

**Q.** What about the IC50 [11] of the same molecule?
**A.** 763 nM

**Q.** What about the remaining at 0.5 h, 1 µM [12] of the same molecule?
**A.** 64%

**Q.** What about the Cmax [13] of the same molecule?
**A.** 2390 ng/mL

**Q.** And the IC50 [1]?
**A.** 355 nM

**Q.** What about the IC50 [2] of the same molecule?
**A.** 20 nM

**Q.** And the half-life [14]?
**A.** 1.2 h

**Q.** What about the IC50 [15] of the same molecule?
**A.** 105 nM

**Q.** What about the bioavailability [16] of the same molecule?
**A.** 92%

**Q.** And the remaining at 1 h, 1 µM [17]?
**A.** 77%

**Q.** And the Cmax [18]?
**A.** 1660 ng/mL

**Q.** And the AUC [19]?
**A.** 6390 ng·h/mL

**Q.** And the half-life [20]?
**A.** 1.5 h

**Q.** And the bioavailability [21]?
**A.** 62%

**Q.** And the AUC [22]?
**A.** 1160 ng·h/mL

**Q.** And the AUC [23]?
**A.** 10700 ng·h/mL

**Q.** What about the remaining at 0.5 h, 1 µM [24] of the same molecule?
**A.** 76%

**Q.** And the IC50 [25]?
**A.** > 2000 nM

**Q.** And the IC50 (CDK9/cyclin T1)?
**A.** 97 nM

**Q.** What about the Cmax [26] of the same molecule?
**A.** 411 ng/mL

**Q.** What about the efflux ratio at 3 h, 2 µM [27] of the same molecule?
**A.** 9.4

**Q.** For CC(C)(C)c1cnc(CSc2cnc(N[C@H]3CC[C@@H](N)CC3)s2)o1, which IC50 [1] is on record?
**A.** > 10000 nM

**Q.** And the IC50 [2]?
**A.** 503 nM

**Q.** Which results are given for CC(C)(C)c1cnc(CSc2cnc(NC3CCCCC3)s2)o1?
**A.** IC50 [1]: > 10000 nM; IC50 [2]: 9 nM

**Q.** Which IC50 [1] does the source give for CC(C)(C)c1cnc(CSc2cnc(NC3CCCC(N)C3)s2)o1 (stereo not given) here?
**A.** > 10000 nM

**Q.** What about the IC50 [2] of the same molecule?
**A.** 158 nM

**Q.** For CC(C)(C)c1cnc(CSc2cnc(N)s2)o1, which IC50 [1] is on record?
**A.** > 10000 nM

**Q.** And the IC50 [2]?
**A.** 690 nM

**Q.** Which results are given for CC(C)(C)c1cnc(CSc2cnc(NC3CCNCC3)s2)o1?
**A.** IC50 [1]: > 10000 nM; IC50 [2]: 538 nM

**Q.** Which IC50 [1] does the source give for CC(C)(C)c1cnc(CSc2cnc(NCC3CCNCC3)s2)o1 here?
**A.** > 10000 nM

**Q.** What about the IC50 [2] of the same molecule?
**A.** 229 nM

**Q.** Which results are given for CC(C)(C)c1cnc(CSc2cnc(NC(=O)C3CCNCC3)s2)o1 [BMS-387032]?
**A.** Vd [4]: 3 L/kg; half-life [5]: 0.6 h; clearance [7]: 55 mL/min/kg; AUC [9]: 434 ng·h/mL; Cmax [18]: 2230 ng/mL; half-life [20]: 0.5 h; bioavailability [21]: 14%; AUC [22]: 1510 ng·h/mL; Cmax [26]: 275 ng/mL
